Assay [1] concerns the target T1, homomeric ASIC1a (Rattus norvegicus, UniProt P55926).
T1 sequence (P55926 1-526): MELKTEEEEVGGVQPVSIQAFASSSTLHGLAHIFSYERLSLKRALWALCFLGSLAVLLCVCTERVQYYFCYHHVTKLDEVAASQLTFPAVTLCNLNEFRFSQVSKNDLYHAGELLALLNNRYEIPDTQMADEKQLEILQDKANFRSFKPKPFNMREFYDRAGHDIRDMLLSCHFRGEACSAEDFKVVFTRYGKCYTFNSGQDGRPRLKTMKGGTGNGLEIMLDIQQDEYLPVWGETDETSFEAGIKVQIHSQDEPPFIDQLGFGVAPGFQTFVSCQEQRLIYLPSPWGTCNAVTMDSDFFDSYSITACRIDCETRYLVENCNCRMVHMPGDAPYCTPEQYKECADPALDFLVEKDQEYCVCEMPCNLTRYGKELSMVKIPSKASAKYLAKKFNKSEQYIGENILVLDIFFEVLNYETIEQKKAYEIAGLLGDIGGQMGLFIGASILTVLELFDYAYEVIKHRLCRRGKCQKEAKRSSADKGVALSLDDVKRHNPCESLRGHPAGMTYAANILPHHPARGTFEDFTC
The assay is described as follows: Direct opening of ASIC1a channels by PcTx1. Type of assay: cell-based. The conditions noted are these: 100 μM amiloride. The gist of the method:
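Rat ASIC1a cRNA (0.01 ng) injected into stage V-VI Xenopus oocytes, kept 2-4 d in OR-2 (pH 7.3); whole-cell currents at -70 mV. The conditioning solution was switched from 1.8 to 0.1 mM Ca2+ (with 0.1 mM flufenamic acid) at pH 7.35, together with 100 nM test peptide toxin in 0.05% BSA. The transient inward current was tested with 100 µM amiloride.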

Assay [2] deals with ASIC3. The conditions noted are these: ref Diochot et al., 2004, cited from earlier work.
The test system of assay [3] is ASIC1a. As to conditions: ref Diochot et al., 2004; cited from earlier work.

As to `N=C(N)NC(=O)c1nc(Cl)c(N)nc1N` [amiloride], the “block of PcTx1-elicited currents by amiloride” value in assay [1] (100 nM PcTx1 coapplied with pH 7.1, n = 3) is recorded as “could be blocked”; in assay [1] (100 nM PcTx1 with 0.1 mM Ca2+ at pH 7.35, n = 4), “could be blocked”.

For the compound APETx2, the “inhibition of ASIC3” value in assay [2] (inhibition during steady state (at pH 7.4)) was “inhibits”. In addition, the “affinity of the interaction with ASIC3” value in assay [2] is recorded as “nanomolar affinity”. In addition, the “inhibition of ASIC1a” value in assay [3] is listed as “does not inhibit”.

These data come from publication PMC2266618 (The Journal of General Physiology, 2005).
